Measured values published in publication PMC3897123 (MedChemComm, 2013).
Each block holds one compound with its values, some of them ahead of it.

Legend:
Nox2 [1] = target: T1, Nox2 (Homo sapiens, UniProt P04839); assay: Cell-free Nox2 activity in lysed COS-Nox2 cells; type: biochemical; conditions: 6.3 μM compound; COS-Nox2 cell lysate, 130 μM LiDS, 180 μM NADPH
T1 sequence (P04839 2-570 limits assumed): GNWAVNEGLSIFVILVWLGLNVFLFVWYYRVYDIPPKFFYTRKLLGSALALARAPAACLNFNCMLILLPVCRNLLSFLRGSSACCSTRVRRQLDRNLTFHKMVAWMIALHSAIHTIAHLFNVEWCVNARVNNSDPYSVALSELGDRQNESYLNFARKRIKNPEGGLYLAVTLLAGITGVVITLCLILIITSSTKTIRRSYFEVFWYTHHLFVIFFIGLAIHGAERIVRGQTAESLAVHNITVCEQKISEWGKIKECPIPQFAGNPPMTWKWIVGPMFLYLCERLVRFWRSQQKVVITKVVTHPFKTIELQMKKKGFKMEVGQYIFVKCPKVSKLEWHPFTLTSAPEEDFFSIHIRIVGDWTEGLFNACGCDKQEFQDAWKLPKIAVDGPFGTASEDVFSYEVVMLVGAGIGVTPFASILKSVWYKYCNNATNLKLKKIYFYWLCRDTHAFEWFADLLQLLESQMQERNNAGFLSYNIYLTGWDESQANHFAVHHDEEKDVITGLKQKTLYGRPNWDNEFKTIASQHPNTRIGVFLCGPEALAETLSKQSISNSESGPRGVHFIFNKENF
T1 sequence (P13498 2-195 partner limits assumed): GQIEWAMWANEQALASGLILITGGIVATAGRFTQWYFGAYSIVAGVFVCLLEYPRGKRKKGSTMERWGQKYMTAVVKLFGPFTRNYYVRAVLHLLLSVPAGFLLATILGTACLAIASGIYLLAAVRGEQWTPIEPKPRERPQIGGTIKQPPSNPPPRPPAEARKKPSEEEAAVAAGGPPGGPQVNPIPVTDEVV
Procedure, shortened: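 Cell-free system: COS-Nox2 cell lysate is preincubated with test compound for 15 min at 25 °C. Subunits are assembled with 130 μM LiDS, and the reaction is started with 180 μM NADPH. O2•− is measured as the initial linear rate of SOD-inhibitable cytochrome C reduction, in nmol O2•− per min per 10^7 cell equivalents.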

cell viability = assay: CytoTox-Glo cell viability assay; type: cell-based; conditions: only at the highest concentration tested
Nox2 [2] = target: T1, Nox2; assay: L-012 chemiluminescence assay of O2•− generation in whole COS-Nox2 cells; type: cell-based
Procedure, shortened: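 Stable Nox2-transfected COS cells, stimulated with 5 μM PMA; O2•− is detected by L-012 chemiluminescence. The primary screen of library compounds ran at 100, 50, 25 and 12.5 μM. Follow-up concentration–response data are expressed as % of vehicle control (mean ± SEM of 3–7 independent experiments), and IC50 is extrapolated from the curve slope.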

Nox4 = target: T2, Nox4 (Homo sapiens, UniProt Q9NPH5); assay: Amplex Red assay of constitutive Nox4 activity; type: cell-based; conditions: for Nox4 activity (in words): Amplex Red, COS-Nox4 cells
T2 sequence (Q9NPH5 1-578): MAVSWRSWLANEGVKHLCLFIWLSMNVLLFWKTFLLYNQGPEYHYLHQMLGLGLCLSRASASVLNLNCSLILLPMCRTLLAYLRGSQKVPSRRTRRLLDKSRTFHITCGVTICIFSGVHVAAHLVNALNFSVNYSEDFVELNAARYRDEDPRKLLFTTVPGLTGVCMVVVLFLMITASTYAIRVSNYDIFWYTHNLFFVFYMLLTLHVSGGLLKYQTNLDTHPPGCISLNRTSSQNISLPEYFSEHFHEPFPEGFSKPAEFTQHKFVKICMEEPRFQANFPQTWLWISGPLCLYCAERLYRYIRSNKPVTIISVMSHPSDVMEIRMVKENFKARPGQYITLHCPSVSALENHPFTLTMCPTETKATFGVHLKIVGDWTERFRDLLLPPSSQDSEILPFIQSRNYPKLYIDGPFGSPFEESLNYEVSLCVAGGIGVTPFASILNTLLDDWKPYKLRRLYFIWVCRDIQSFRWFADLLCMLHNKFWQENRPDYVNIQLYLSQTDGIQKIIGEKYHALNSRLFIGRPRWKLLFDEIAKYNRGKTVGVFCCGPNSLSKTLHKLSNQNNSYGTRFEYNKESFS
T2 sequence (P13498 2-195 partner limits assumed): T1 sequence (P13498 2-195 partner limits assumed)
Procedure, shortened: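 Transiently transfected COS-Nox4 cells, unstimulated (constitutive activity), pretreated with various test compound concentrations for 15 min. The initial rate of H2O2 production is read by Amplex Red fluorescence. Results are given as % of vehicle control, mean ± SEM of 3–7 independent experiments; IC50 comes from the concentration–response curve.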

Nox1 = target: T3, Nox1 (Homo sapiens, UniProt Q9Y5S8); type: cell-based; conditions: for Nox1 activity (in words): summary of Table 1
T3 sequence (Q9Y5S8 1-564): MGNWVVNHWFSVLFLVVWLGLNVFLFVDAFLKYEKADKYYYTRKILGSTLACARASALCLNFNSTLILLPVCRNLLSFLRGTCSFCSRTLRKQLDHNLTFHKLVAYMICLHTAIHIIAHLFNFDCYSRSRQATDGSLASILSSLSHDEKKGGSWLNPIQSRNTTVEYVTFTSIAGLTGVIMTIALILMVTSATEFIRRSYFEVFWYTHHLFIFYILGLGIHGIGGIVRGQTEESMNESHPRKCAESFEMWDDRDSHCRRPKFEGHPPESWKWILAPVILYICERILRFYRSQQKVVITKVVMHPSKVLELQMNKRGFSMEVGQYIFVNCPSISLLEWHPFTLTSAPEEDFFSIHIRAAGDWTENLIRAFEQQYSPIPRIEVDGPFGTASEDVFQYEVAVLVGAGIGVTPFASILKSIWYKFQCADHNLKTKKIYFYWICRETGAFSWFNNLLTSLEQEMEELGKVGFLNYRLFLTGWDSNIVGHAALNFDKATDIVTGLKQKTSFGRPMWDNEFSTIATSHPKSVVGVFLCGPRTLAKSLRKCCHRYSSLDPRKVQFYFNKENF
T3 sequence (P13498 2-195 partner limits assumed): T1 sequence (P13498 2-195 partner limits assumed)

Nox5 = target: T4, Nox5 (Homo sapiens, UniProt Q96PH1); assay: L-012 assay of Nox5 activity in HEK-Nox5 cells; type: cell-based; conditions: summary of Table 1
T4 sequence (Q96PH1 1-765): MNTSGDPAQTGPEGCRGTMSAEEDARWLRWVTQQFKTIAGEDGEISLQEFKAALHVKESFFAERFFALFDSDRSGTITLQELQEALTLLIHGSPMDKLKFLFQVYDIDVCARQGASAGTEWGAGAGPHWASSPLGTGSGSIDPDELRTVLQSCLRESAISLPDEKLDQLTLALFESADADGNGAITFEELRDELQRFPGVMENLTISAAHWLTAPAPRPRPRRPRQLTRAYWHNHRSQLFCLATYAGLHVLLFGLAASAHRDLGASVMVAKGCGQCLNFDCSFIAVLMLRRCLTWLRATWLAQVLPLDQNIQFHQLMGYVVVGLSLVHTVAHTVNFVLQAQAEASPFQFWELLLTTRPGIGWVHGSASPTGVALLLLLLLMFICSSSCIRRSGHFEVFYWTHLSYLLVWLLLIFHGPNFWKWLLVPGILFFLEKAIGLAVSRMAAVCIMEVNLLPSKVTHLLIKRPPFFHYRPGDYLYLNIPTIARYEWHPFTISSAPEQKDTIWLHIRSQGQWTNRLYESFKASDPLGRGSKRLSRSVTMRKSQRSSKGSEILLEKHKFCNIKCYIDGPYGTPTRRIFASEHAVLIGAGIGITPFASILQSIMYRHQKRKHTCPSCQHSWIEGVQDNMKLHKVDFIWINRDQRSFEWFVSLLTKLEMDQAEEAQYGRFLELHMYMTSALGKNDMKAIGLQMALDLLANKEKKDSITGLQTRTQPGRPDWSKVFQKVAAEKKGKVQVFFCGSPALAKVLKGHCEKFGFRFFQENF

Nox2 [3] = target: T1, Nox2; assay: Amplex Red assay of ROS generation in whole COS-Nox2 cells; type: cell-based
Procedure, shortened: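 Whole COS-Nox2 cells stimulated with 5 μM PMA, with SOD added to convert O2•− to H2O2. H2O2 is read by Amplex Red fluorescence across a concentration range of test compound. Activity is expressed as % of vehicle control, as mean ± SEM of 3–7 independent experiments; IC50 is derived from the concentration–response curve.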

Compound: C=C(C)C[C@@H]1N[C@H]2CC(C)(C)[C@@H]1c1c(Br)cccc12 [Compound 7]
LiDS-stimulated O2•− generation (Nox2 [1]): almost non-stimulated levels
Effect on cell viability (cell viability): effect on cell viability

Compound: C=C(C)C[C@@H]1N[C@H]2CC(C)(C)[C@@H]1c1ccccc12 [Compound 8]
Activity in primary screen (Nox2 [2]; UPCMLD library screen at 100, 50, 25, and 12.5 μM, L-012, COS-Nox2 cells): inactive
IC50 (Nox4): > 100 µM

Compound: C=C(C)C[C@H]1[C@H]2c3c(Br)cccc3[C@H](CC2(C)C)N1Cc1ccnc2ccccc12 [Compound 11b]
IC50 (Nox4): > 100 µM

Compound: C=C(C)C[C@H]1[C@H]2c3c(Br)cccc3[C@H](CC2(C)C)N1Cc1c[nH]c2ccccc12 [Compound 11c]
IC50 (Nox4): > 100 µM

Compound: C=C(C)C[C@H]1[C@H]2c3c(Br)cccc3[C@H](CC2(C)C)N1CCCCC [Compound 11g]
Nox4 activity (in words) (Nox4): virtually no effect
Nox1 activity (in words) (Nox1): virtually no effect
Nox5 activity (in words) (Nox5): virtually no effect

Compound: C=C(C)C[C@H]1[C@H]2c3c(Br)cccc3[C@H](CC2(C)C)N1Cc1cccs1 [Compound 11h]
IC50 (Nox4): > 100 µM
Nox4 activity (in words) (Nox4): virtually no effect
Nox1 activity (in words) (Nox1): virtually no effect
Nox5 activity (in words) (Nox5): virtually no effect

Compound: CC(C)C[C@@H]1N[C@H]2CC(C)(C)[C@@H]1c1c(Br)cccc12 [Compound 13]
Nox2 inhibitory activity (in words) (Nox2 [2]; text summary of Table 1 (Amplex Red and L-012 assays)): retained inhibitory activity
Effect on cell viability (cell viability): effect on cell viability
Nox1 activity (in words) (Nox1): retained inhibitory activity
Nox5 activity (in words) (Nox5): retained inhibitory activity

Further lines, results first:

IC50 (Nox4): > 100 µM
Compound: C=C(C)C[C@H]1[C@H]2c3c(-c4ccc(Cl)c(Cl)c4)cccc3[C@H](CC2(C)C)N1Cc1ccc2c(c1)OCO2 [Compound 12b]

IC50 (Nox2 [2]): > 100 µM
IC50 (Nox2 [3]): > 100 µM
Compound: C=C(C)C[C@@H]1N[C@H]2CC(C)(C)[C@@H]1c1c(-c3cccnc3)cccc12 [Compound 12d]

IC50 (Nox1): > 100 µM
Compound: C=C(C)C[C@H]1[C@H]2c3c(Br)cccc3[C@H](CC2(C)C)N1S(C)(=O)=O [Compound 14a]

IC50 (Nox4): > 100 µM
Compound: C=C(C)C[C@H]1[C@H]2c3c(Br)cccc3[C@H](CC2(C)C)N1S(=O)(=O)c1ccc(F)cc1 [Compound 14b]
